According to ChEMBL document CHEMBL3297732, “Aryl-substituted aminobenzimidazoles targeting the hepatitis C virus internal ribosome entry site” (Bioorg Med Chem Lett, 2014):
Active and inactive are the calls of the source. The calls are words filed in the database; no cut-off is given here.

The compounds below were run against Internal ribosome entry site (IRES) (assay: Binding affinity to cyanine dye-labeled HCV IRES subdomain 2a RNA by FRET assay in presence of Mg2+). Details: not given.
Design: species or system Hepacivirus hominis
Summary of the method: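 Binding to IIa RNA measured by triplicate titration in a FRET assay that tracks ligand-induced conformational capture of the dye-labeled RNA. EC50 taken from a single-site dose-response fit to the titration data, with standard error from the triplicates.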

Structure (SMILES)	EC50 [µM]
CC(=O)Nc1nc2cc(OCCN(C)C)ccc2n1-c1ccccc1	100
CC(=O)Nc1nc2cc(OCCCN(C)C)ccc2n1-c1ccccc1	210
CN(C)CCCn1c(N)nc2ccc(Nc3ccncc3)cc21	160
CN(C)CCCOc1ccc2nc(N)n(-c3cccc(N(C)C)c3)c2c1	120
CN(C)CCCn1c(N)nc2cccc(-c3cccc(N(C)C)c3)c21	290
CN(C)CCCOc1ccc2c(c1)nc(N)n2-c1ccc(N(C)C)cc1	95
CN(C)CCCOc1ccc2c(c1)nc(NC(=O)c1ccccc1)n2-c1ccccc1	> 500
CN(C)CCCn1c(N)nc2ccc(Nc3cccnc3)cc21	160
CN(C)CCOc1ccc2c(c1)nc(NC(=O)c1ccccc1)n2-c1ccccc1	> 500
CN(C)c1cccc(-n2c(N)nc3ccc(Nc4ccncc4)cc32)c1	100
CN(C)c1cccc(-n2c(N)nc3ccc(Nc4cccnc4)cc32)c1	74

The compounds below were run on Internal ribosome entry site (IRES) (assay: Non-specific binding affinity to cyanine dye-labeled HCV IRES subdomain 2a RNA assessed as precipitation of dye labeled RNA at 50 to 100 uM by FRET assay in presence of Mg2+). Details: Hepacivirus hominis.

Structure (SMILES)	Activity
CN(C)CCCOc1ccc2c(c1)nc(O)n2-c1ccccc1	Active
CN(C)CCCOc1ccc2c(c1)nc(NC(=O)c1ccccc1)n2-c1ccc(N(C)C)cc1	Active
CN(C)CCOc1ccc2c(c1)nc(O)n2-c1ccccc1	Active
CN(C)CCCOc1ccc2nc(O)n(-c3ccc(N(C)C)cc3)c2c1	Active
